In ChEMBL document CHEMBL1949651, “Hamamelitannin from witch hazel (Hamamelis virginiana) displays specific cytotoxic activity against colon cancer cells” (J Nat Prod, 2012):
In brackets after ≈: the same amount, converted by molar mass. Activity calls are given as the source filed them. The calls are words filed in the database; no cut-off is given here.

Tests used:
HT-29 [1] = experiment: Induction of H2O2 production in human HT-29 cells at 100 ug/ml after 72 hrs by ferrous oxidation xylenol orange assay in presence of catalase; format: functional, cell-based
HT-29 [2] = experiment: Induction of H2O2 production in human HT-29 cells at 100 ug/ml after 72 hrs by ferrous oxidation xylenol orange assay; format: functional, cell-based
HT-29 [3] = experiment: Induction of apoptosis in human HT-29 cells assessed as necrotic cells at IC50 after 72 hrs by annexin V/propidium iodide-based flow cytometry; format: functional
Outline: (§1)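 HT29 seeded, treated 72 h and harvested as for cell cycle; staurosporine 1 μM as control. Annexin+/PI− early apoptotic; annexin+/PI+ and annexin−/PI+ late apoptotic/necrotic; three separate experiments.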

[4] = Antioxidant activity against TNPTM assessed per micromol of radical after 48 hrs by UV spectrophotometry; format: functional
Outline: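 As for HNTTM but with TNPTM radical, sample range 10–120 μM, 48 h incubation, absorbance at 378 nm; percentage absorbance loss versus sample over initial radical micromoles, dose–response curve, EC50 and ARP; three independent determinations.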

HT-29 [5] = experiment: Antiproliferative activity against human HT-29 cells after 72 hrs by MTT assay; format: functional, cell-based; details: HT-29, 72 h
Outline: (§2)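 HT29 (ATCC HTB-38) in DMEM with 10% heat-inactivated FCS, 0.1% streptomycin/penicillin; 3 × 10^3 cells/well, 24 h at 37 °C, then graded concentrations in fresh medium for 72 h, optionally with bovine liver catalase (100 U/mL). MTT (1 mg/mL in PBS) 1 h, formazan dissolved in DMSO, absorbance 550 nm; IC50 from dose–viability curves; three independent experiments.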

[6] = system: Radical scavenging activity; experiment: Antioxidant activity against DPPH assessed per micromol of radical after 30 mins by UV spectrophotometry; format: functional
Outline: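 DPPH radical in solution; 30 min at room temperature in the dark, absorbance at 517 nm. Percentage absorbance loss [(1 − A/A0) × 100] plotted against sample amount over initial DPPH concentration; three independent determinations per point.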

[7] = Antiproliferative activity against human NCM460 cells after 72 hrs by MTT assay; format: cell-based; details: NCM460, 72 h
Outline: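 NCM460 normal colon mucosa epithelial cells in M3Base with 10% heat-inactivated FCS plus 2.5 mM D-glucose (5 mM final); 1 × 10^4 cells/well, 24 h at 37 °C, graded concentrations for 72 h. MTT 1 h, DMSO-dissolved formazan read at 550 nm; IC50 from dose–viability curves; three independent experiments.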

HT-29 [8] = experiment: Induction of apoptosis in human HT-29 cells assessed as apoptotic cells at IC50 after 72 hrs by annexin V/propidium iodide-based flow cytometry; format: functional; outline: as §1
[9] = Antioxidant activity against HNTTM assessed per micromol of radical after 7 hrs by UV spectrophotometry; format: functional
Outline: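 Polyphenols (2–62 μM, fresh) mixed 1:1 by volume with HNTTM (120 μM) in deoxygenated CHCl3–MeOH (2:1); 7 h at room temperature in the dark, absorbance at 384 nm. Percentage absorbance loss plotted against sample over initial radical micromoles; dose–response curve per sample, EC50 and ARP reported; three independent determinations.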

HT-29 [10] = experiment: Cell cycle arrest in human HT-29 cells assessed as accumulation at S phase at IC50 after 72 hrs by propidium iodide staining based flow cytometry; format: functional
Outline: (§3)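 HT29 seeded 87 × 10^3 cells/well, 24 h at 37 °C, treated 72 h; hydroxyurea 1 mM as standard. Trypsinized cells stained in Tris-buffered saline with 50 μg/mL PI, 10 μg/mL DNase-free RNase, 0.1% Igepal CA-630, 1 h at 4 °C dark; flow cytometry at 488 nm; normalized G1/S/G2 percentages, three separate experiments.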

HT-29 [11] = experiment: Antiproliferative activity against human HT-29 cells after 72 hrs by MTT assay in presence of H2O2 scavenger catalase; format: functional, cell-based; details: HT-29, 72 h; outline: as §2
HT-29 [12] = experiment: Cell cycle arrest in human HT-29 cells assessed as reduction of cells at G2 phase at IC50 after 72 hrs by propidium iodide staining based flow cytometry; format: functional; outline: as §3
HT-29 [13] = experiment: Cell cycle arrest in human HT-29 cells assessed as reduction of cells at G1 phase at IC50 after 72 hrs by propidium iodide staining based flow cytometry; format: functional; outline: as §3

For `O=C(O[C@@H]1Cc2c(O)cc(O)cc2O[C@@H]1c1cc(O)c(O)c(O)c1)c1cc(O)c(O)c(O)c1`, the Activity (HT-29 [1]) was “inactive” and the Activity (HT-29 [2]) was “Dose-dependent effect”.
With `O=C(OC[C@H]1OC(O)[C@@](O)(COC(=O)c2cc(O)c(O)c(O)c2)[C@@H]1O)c1cc(O)c(O)c(O)c1` (stereo partly specified) [HAMAMELITANNIN] the Activity (HT-29 [1]) was “inactive”, the Activity (HT-29 [3]) was 14% and the EC50 [4] was 116 µg/µmol. The IC50 (HT-29 [5]) was 20 µg/mL (≈ 41.3 µM), the EC50 [6] was 27.8 µg/µmol and the IC50 [7] was over 100 µg/mL. For the same compound, the Activity (HT-29 [2]) was “Dose-dependent effect”, the Activity (HT-29 [8]) was 26% and the EC50 [9] was 71.2 µg/µmol. The Activity (HT-29 [10]) was 16% and the IC50 (HT-29 [11]) was 13 µg/mL.
In the case of `O=C(OC[C@H]1O[C@@H](OC(=O)c2cc(O)c(O)c(O)c2)[C@H](OC(=O)c2cc(O)c(O)c(O)c2)[C@@H](OC(=O)c2cc(O)c(O)c(O)c2)[C@@H]1OC(=O)c1cc(O)c(O)c(O)c1)c1cc(O)c(O)c(O)c1` [PENTAGALLOYL GLUCOSE], the Activity (HT-29 [1]) is reported as “inactive”, the Activity (HT-29 [3]) is reported as 5% and the EC50 [4] is reported as 2400 µg/µmol. For the same compound, the Activity (HT-29 [12]) was “Active”, the Activity (HT-29 [13]) was “Active” and the IC50 (HT-29 [5]) was 28 µg/mL (≈ 29.8 µM). For the same compound, the EC50 [6] was 23.8 µg/µmol, the IC50 [7] was 23 µg/mL (≈ 24.5 µM) and the Activity (HT-29 [2]) was “Dose-dependent effect”. For the same compound, the Activity (HT-29 [8]) was 11%, the EC50 [9] was 54.8 µg/µmol and the Activity (HT-29 [10]) was 8%. It also gave an IC50 (HT-29 [11]) of 34 µg/mL.
